Screening results: PubChem BioAssay, Broad Institute
Most compounds without a hit are left out; they make up all but 5.9% or so of the library.
T cruzi growth-1 = inhibitors of T. cruzi proliferation. actives 5.9% (n = 77,000). T. cruzi beta-gal in NIH3T3, GalScreen luminescence, 90 h. inhibition, % at 8.34 µM. AID 624255;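 active means mean inhibition above about 93%, with at least 55% of replicates each passing it, limit read from the data, passing the limit was not always enough; inconclusive means only one of those two conditions holds; inactive means neither condition holds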
Pf Dd2 growth = P. falciparum Dd2 growth inhibition. activity change, % at 10 µM. actives 2.3% (n = 94,000). AID 1159554. SYBR Green, 72 h; active compounds read low; in the data active means activity change below about -80%; inconclusive means no clear call, values can overlap the other calls
KDM4C inh = blocks human GASC-1 (KDM4C) demethylase activity. Q9H3R0. GST-KDM4C 2-372, H3K9me3 peptide, LANCE TR-FRET. inhibition, % at 12.5 µM. actives 0.15% (n = 96,000). AID 720574;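 active means mean replicate inhibition above about 25%, with at least 55% of replicates also reaching it, limit read from the data, passing the limit was not always enough; inconclusive means only one of those two conditions met; inactive means neither condition met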
Target sequence (Q9H3R0 2-372 limits assumed): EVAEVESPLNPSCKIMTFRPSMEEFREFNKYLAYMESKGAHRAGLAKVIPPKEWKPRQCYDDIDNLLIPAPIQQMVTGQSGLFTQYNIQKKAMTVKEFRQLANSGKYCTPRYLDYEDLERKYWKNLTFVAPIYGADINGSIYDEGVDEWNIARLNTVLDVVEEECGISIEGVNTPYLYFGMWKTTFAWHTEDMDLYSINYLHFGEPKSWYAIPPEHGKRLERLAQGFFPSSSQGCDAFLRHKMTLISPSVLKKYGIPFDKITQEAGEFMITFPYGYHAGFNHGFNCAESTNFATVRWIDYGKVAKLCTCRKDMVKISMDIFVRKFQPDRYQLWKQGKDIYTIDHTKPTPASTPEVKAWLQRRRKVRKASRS
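System: N-terminal GST-fused human GASC-1 (KDM4C) fragment, residues 2-372 / Amount: 10 nM GST-KDM4C in enzyme reaction / Also added: H3K9me3 peptide with Fe(II)/2OG / Times: 30 min demethylation and 1 h detection at room temperature / Signal: LANCE TR-FRET / Read-out basis: Fall in 671/618 emission ratio as inhibition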
IDH1 R132H inh = IDH1 R132H (human) inhibition | O75874 | IDH1 R132H reductase, diaphorase/resazurin fluorescence, 60 min | AID 624101 | inhibition, % at 10 µM | actives 0.18% (n = 70,000); in the data active means inhibition above about 34%; inconclusive means no clear call, values can overlap the other calls; inactive means below about 11%
Target sequence (O75874 whole entry R132H): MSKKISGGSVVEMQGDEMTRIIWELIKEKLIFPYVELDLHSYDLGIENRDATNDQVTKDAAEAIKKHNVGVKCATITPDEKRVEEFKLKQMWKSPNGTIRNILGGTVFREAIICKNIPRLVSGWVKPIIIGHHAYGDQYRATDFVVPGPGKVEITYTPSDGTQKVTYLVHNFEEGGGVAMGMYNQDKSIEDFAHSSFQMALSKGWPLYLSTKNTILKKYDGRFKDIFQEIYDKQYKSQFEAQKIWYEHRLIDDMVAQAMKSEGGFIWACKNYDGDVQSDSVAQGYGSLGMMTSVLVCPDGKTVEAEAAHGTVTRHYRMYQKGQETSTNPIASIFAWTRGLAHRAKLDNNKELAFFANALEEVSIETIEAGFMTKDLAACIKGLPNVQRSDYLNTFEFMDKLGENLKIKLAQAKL
T cruzi growth-2 = Trypanosoma cruzi proliferation inhibition. shares compounds with T cruzi growth-1. T. cruzi beta-gal in NIH3T3, GalScreen luminescence, 90 h. inhibition, % at 8.35 µM. actives 72% (n = 5,600);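 active means mean replicate inhibition above about 95% and at least 55% of replicates individually reaching it, limit read from the data; inconclusive means only one of the two criteria is met; inactive means neither criterion is met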
T cruzi growth-3 = Trypanosoma cruzi proliferation inhibition. shares compounds with T cruzi growth-1. T. cruzi beta-gal in NIH3T3, GalScreen luminescence, 90 h. inhibition, % at 2.09 µM. actives 21% (n = 5,600). AID 651740;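 active means mean inhibition above about 95%, with at least 55% of replicates also reaching it, limit read from the data; inconclusive means meets just one of the two conditions; inactive means meets neither condition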
3T3 cytotox = cytotoxicity in mouse NIH/3T3 fibroblasts. shares compounds with T cruzi growth-1. cytotoxicity (signal decrease), % at 8.35 µM. NIH/3T3 viability, CellTiter-Glo ATP luminescence, 90 h. actives 14% (n = 5,600);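 active means mean signal decrease across replicates above about 35% based on untreated-well scatter, with enough replicates individually passing, limit read from the data; inconclusive means no rule stated though some were filed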
NIH3T3 tox 2 = NIH/3T3 (mouse) viability loss. shares compounds with T cruzi growth-1. NIH/3T3 viability, CellTiter-Glo ATP luminescence, 90 h. inhibition, % at 24.9 µM. actives 56% (n = 5,600);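 active means mean loss of cell viability signal at or above a set limit, and enough replicates individually reaching it; inconclusive means meets only the mean limit or only the replicate share; inactive means meets neither condition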
Of the large screens only hits and unclear results are named; the others gave an inactive call (follow-up assays come after a bar, where shown).

CC(C)CC#Cc1ccc2c(c1)O[C@@H](CN(C)C(=O)Nc1ccccc1)[C@@H](C)CN([C@@H](C)CO)S2(=O)=O	T cruzi growth-1 127 | T cruzi growth-2 111 | T cruzi growth-3 105 | 3T3 cytotox inactive | NIH3T3 tox 2 103
C[C@@H]1CN([C@H](C)CO)C(=O)c2cccc(NS(=O)(=O)c3cn(C)cn3)c2O[C@@H]1CN(C)C(=O)Nc1ccc(C(F)(F)F)cc1	none
C[C@@H]1CN([C@H](C)CO)C(=O)Cc2cc(NC(=O)Nc3cccc4ccccc34)ccc2O[C@@H]1CN(C)Cc1ccc2c(c1)OCO2	T cruzi growth-1 102.6 (no result: IDH1 R132H inh) | T cruzi growth-2 107.4 | T cruzi growth-3 inactive | 3T3 cytotox inconclusive | NIH3T3 tox 2 72.1
C[C@H](CO)N1C[C@H](C)[C@H](CN(C)C(=O)C2CCC2)Oc2cc(C#CCN(C)C)ccc2S1(=O)=O	T cruzi growth-1 inconclusive (no result: IDH1 R132H inh) | T cruzi growth-2 114 | T cruzi growth-3 98 | 3T3 cytotox inactive | NIH3T3 tox 2 inactive
OC[C@@H]1Nc2ccc(C#Cc3ccc(F)cc3)cc2[C@@H]2[C@H]1CCN2Cc1ccc2c(c1)OCO2	T cruzi growth-1 134 (no result: IDH1 R132H inh) | T cruzi growth-2 103 | T cruzi growth-3 107 | 3T3 cytotox 38 | NIH3T3 tox 2 103
O=C(N/N=C/c1ccccc1[N+](=O)[O-])c1ccccc1O	none (no result: T cruzi growth-1, Pf Dd2 growth, KDM4C inh)
C[C@@H]1CN([C@H](C)CO)S(=O)(=O)c2ccc(-c3ccccc3F)cc2O[C@H]1CN(C)Cc1cccnc1	none
C[C@@H]1CCCCO[C@@H](CN(C)S(=O)(=O)c2ccc(Cl)cc2)[C@@H](C)CN([C@H](C)CO)C(=O)c2cc(NC(=O)C3CCCCC3)ccc2O1	none (no result: IDH1 R132H inh)
C[C@@H]1CCCCO[C@H](CN(C)S(=O)(=O)c2ccc(F)cc2)[C@H](C)CN([C@H](C)CO)C(=O)c2cc(NS(=O)(=O)c3ccccc3)ccc2O1	T cruzi growth-1 104 (no result: IDH1 R132H inh) | T cruzi growth-2 114 | T cruzi growth-3 inactive | 3T3 cytotox inactive | NIH3T3 tox 2 inactive
C/C=C/c1ccc([C@@H]2[C@@H](C#N)N(S(=O)(=O)c3cccc(F)c3)[C@@H]2CO)cc1	T cruzi growth-1 107 (no result: IDH1 R132H inh) | T cruzi growth-2 inactive | T cruzi growth-3 inactive | 3T3 cytotox inactive | NIH3T3 tox 2 25
Cc1ccc(-c2ccc([C@H]3[C@H]4CN(C(=O)Nc5cccc(F)c5)CCCCN4[C@H]3CO)cc2)cc1	none (no result: IDH1 R132H inh)
COc1ccc(-c2ccc([C@@H]3[C@@H](CO)N(C(=O)c4cccc(F)c4)[C@H]3C#N)cc2)cc1	T cruzi growth-1 inconclusive (no result: IDH1 R132H inh) | T cruzi growth-2 inactive | T cruzi growth-3 inactive | 3T3 cytotox inactive | NIH3T3 tox 2 inactive
O=C(C[C@@H]1CC[C@@H]2[C@H](COC[C@H](O)CN2S(=O)(=O)c2cccc(Cl)c2)O1)Nc1ccc(-c2ccccc2)cc1	T cruzi growth-1 110.3 (no result: IDH1 R132H inh) | T cruzi growth-2 inactive | T cruzi growth-3 111.3 | 3T3 cytotox 36.4 | NIH3T3 tox 2 75.4
CC(C)C#Cc1ccc([C@@H]2[C@@H](CO)N3CCCCN(CC4CC4)C[C@H]23)cc1	T cruzi growth-1 108.5 (no result: IDH1 R132H inh) | T cruzi growth-2 107.7 | T cruzi growth-3 inactive | 3T3 cytotox 35.6 | NIH3T3 tox 2 89.5
COC(=O)c1ccc(CN2CC(=O)N3[C@H](C2)[C@@H](c2ccc(-c4ccccc4F)cc2)[C@@H]3CO)cc1	none (no result: T cruzi growth-1, IDH1 R132H inh)
Cn1nc(CC(=O)Nc2ccc(Oc3ccccc3)cc2)c2ccccc2c1=O	none (no result: T cruzi growth-1, Pf Dd2 growth, KDM4C inh)
N#Cc1c(NC(=O)COc2ccc3c(-c4ccccc4)cc(=O)oc3c2)sc2c1CCC2	none (no result: T cruzi growth-1, Pf Dd2 growth, KDM4C inh)
O=C(C[C@@H]1C[C@H]2c3cc(NC(=O)Nc4ccccc4)ccc3O[C@H]2[C@H](CO)O1)NCc1cccc(F)c1	T cruzi growth-1 104 | T cruzi growth-2 inactive | T cruzi growth-3 inactive | 3T3 cytotox inactive | NIH3T3 tox 2 inactive
CN1C(=O)c2cc(NC(=O)c3ccc(C(F)(F)F)cc3)ccc2OC[C@H]2O[C@H](CC(=O)NC3Cc4ccccc4C3)CC[C@H]21	none (no result: IDH1 R132H inh)
O=C(c1cccc(F)c1)N1CCCCN2[C@@H](CO)[C@H](c3ccc(-c4ccc(F)cc4)cc3)[C@@H]2C1	T cruzi growth-1 105.2 (no result: KDM4C inh, IDH1 R132H inh) | T cruzi growth-2 103.0 | T cruzi growth-3 inactive | 3T3 cytotox inactive | NIH3T3 tox 2 106.4
Cn1c(SCC(=O)Nc2ccc(Br)cc2Cl)nnc1-c1ccncc1	none (no result: T cruzi growth-1, Pf Dd2 growth, KDM4C inh)
Clc1ccccc1OCCSc1nnc(-c2cccnc2)n1-c1ccccc1	none (no result: T cruzi growth-1, Pf Dd2 growth, KDM4C inh)
C/C=C/c1ccc2c(c1)O[C@H](CN(C)Cc1ccc(F)cc1)[C@@H](C)CN([C@H](C)CO)S2(=O)=O	T cruzi growth-1 104 | T cruzi growth-2 inconclusive | T cruzi growth-3 inactive | 3T3 cytotox inconclusive | NIH3T3 tox 2 106
CO[C@@H]1CN(C)C(=O)c2cc(NC(=O)C3CCOCC3)ccc2OC[C@@H](C)N(CC2CC2)C[C@@H]1C	T cruzi growth-1 99 | T cruzi growth-2 inactive | T cruzi growth-3 inactive | 3T3 cytotox inactive | NIH3T3 tox 2 inactive
COC(=O)COc1ccc(NC(=O)c2ccc([N+](=O)[O-])c(C)c2)cc1	none (no result: T cruzi growth-1, Pf Dd2 growth, KDM4C inh)
COCC(=O)Nc1ccc2c(c1)[C@H]1C[C@H](CC(=O)NCc3ccc(-c4ccccc4)cc3)O[C@@H](CO)[C@H]1O2	none
O=C(c1cccnc1)N1CC(=O)N2[C@H](C1)[C@H](c1ccc(-c3ccc(F)cc3)cc1)[C@@H]2CO	none (no result: T cruzi growth-1, IDH1 R132H inh)
CC(/C=C/C(=O)NO)=C\c1cccc(OCc2ccc(COc3ccc4ccncc4c3)cc2)c1	none (no result: T cruzi growth-1, Pf Dd2 growth, KDM4C inh)
Cc1ccc(S(=O)(=O)Nc2ccc3c(c2)C(=O)N([C@@H](C)CO)C[C@H](C)[C@@H](CN(C)C(=O)Nc2ccc(F)cc2)OCCCC[C@@H](C)O3)cc1	T cruzi growth-1 98, Pf Dd2 growth -82 | T cruzi growth-2 107 | T cruzi growth-3 inactive | 3T3 cytotox inactive | NIH3T3 tox 2 inactive
Cc1ccc(S(=O)(=O)Nc2ccc3c(c2)C(=O)N([C@@H](C)CO)C[C@H](C)[C@H](CN(C)Cc2ccc(C(F)(F)F)cc2)O3)cc1	T cruzi growth-1 99 | T cruzi growth-2 103 | T cruzi growth-3 100 | 3T3 cytotox inactive | NIH3T3 tox 2 99
COc1ccc(S(=O)(=O)N(C)C[C@H]2OCCCC[C@H](C)Oc3ccc(NS(=O)(=O)c4ccc(Cl)cc4)cc3C(=O)N([C@@H](C)CO)C[C@@H]2C)cc1	none (no result: T cruzi growth-1, IDH1 R132H inh)
C[C@@H]1CN([C@@H](C)CO)S(=O)(=O)c2ccc(-c3ccccc3)cc2O[C@H]1CN(C)Cc1ccncc1	T cruzi growth-1 inconclusive
COc1ccc(NC(=O)N2CCCCN3[C@H](C2)[C@@H](c2ccc(-c4ccccc4C)cc2)[C@@H]3CO)cc1	T cruzi growth-1 98 (no result: IDH1 R132H inh) | T cruzi growth-2 98 | T cruzi growth-3 inactive | 3T3 cytotox inactive | NIH3T3 tox 2 104
